Values joined by “and” are separate entries in the source; they are usually repeats but may differ in a detail not shown here. Equal entries are not always repeated.
Assays:
[1] = Single dose pharmacokinetics in mice; type: in vivo, mouse
In short: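 Fasted female heterozygous Foxn1nu/Foxn1+ mice, 3 per time point (5–1440 min), received a single dose by one of three routes: 4.0 mg/kg in 10% Solutol HS IV via tail vein; the same formulation by oral gavage; or 30 mg/kg PO in 1% CMC suspension. Vehicle controls were taken at 5 and 1440 min. Sampling: cardiac-puncture EDTA plasma, tissues including brain, and metabolic-cage urine. Analysis by LC-MS/MS with a deuterated internal standard. Group means underwent non-compartmental analysis; […].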

[2] = Plasma protein binding by rapid equilibrium dialysis; type: in vitro ADME, mouse; settings: for fraction unbound at 4 h, 1000 ng/mL: mouse, plasma, pH 7.2, plasma protein binding
In short: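 Rapid equilibrium dialysis with control mouse plasma spiked to 1,000 ng/mL from a DMSO stock (organic <0.1%). Four 200 µL replicates were dialysed against PBS (pH 7.2), shaken at 37 °C for 4 h. Both compartments were quantified by LC-MS/MS against a curve in 1:1 PBS:plasma, with samples diluted to match the matrix. Assay LLQ was 1 ng/mL.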

[3] = Mouse liver microsome incubation for glucuronide metabolism; type: in vitro ADME; settings: mouse liver microsomes 0.25 mg/mL, alamethicin, UDPGA
In short: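 Glucuronidation incubation used microsomes from female heterozygous Foxn1nu/Foxn1+ mouse liver. Mix: 0.1 M phosphate (pH 7.4), 0.25 mg/mL microsomal protein, 25 µg/mL alamethicin, 50 mM Tris-HCl, 10 mM MgCl2 and 1,000 ng/mL drug. A mix without UDPGA served as negative control. Samples were analysed twice: SRM monitoring of the m/z 613 glucuronide channel, then MRM quantitation of parent depletion against a curve in buffer with 0.25 mg/mL BSA. Parent expressed relative to time 0.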

[4] = Stability of UPCDC-10205 in mouse plasma; type: in vitro ADME
In short: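 Assay evaluation in control mouse plasma used QCs at 2.5, 30 and 800 ng/mL. 100 µL samples were spiked with deuterated internal standard, precipitated with acetonitrile, and supernatants dried at 37 °C under nitrogen before positive-ion MRM LC-MS/MS. Recovery and ion suppression were assessed at the 30 ng/mL QC. Also tested: bench stability during sample preparation for 4 h at room temperature, and three −80 °C freeze/thaw cycles.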

[5] = test system: pSTAT3 from IL-6 induction in a Cal33 cell line; settings: read-out: IC50, inhibiting pSTAT3 from IL-6 induction; cited from earlier work
[6] = female, heterozygous Foxn1nu/Foxn1+, mouse, plasma, iv, 4 mg/kg
[7] = female, heterozygous Foxn1nu/Foxn1+, mouse, plasma, po, 4 mg/kg
[8] = female, heterozygous Foxn1nu/Foxn1+, mouse, plasma, po, 30 mg/kg
[9] = female, heterozygous Foxn1nu/Foxn1+, mouse, red blood cells (RBC), iv, 4 mg/kg
[10] = female, heterozygous Foxn1nu/Foxn1+, mouse, red blood cells, po, 4 mg/kg
[11] = female, heterozygous Foxn1nu/Foxn1+, mouse, skeletal muscle, po, 4 mg/kg
[12] = mouse plasma spiked at 1,000 ng/mL, RED, 37 °C, 4 hours, calculated using the LLQ value (1 ng/mL)

Q: With `COc1ccc(C2=Nn3c(nnc3-c3cc(-c4ccc(Cl)cc4)n[nH]3)SC2C)cc1` (stereo not shown) [UPCDC-10205, 3-(3-(4-chlorophenyl)-1H-pyrazole-5-yl)-6-(4-methoxyphenyl)-7-methyl-7H-[1,2,4]triazolo[3,4-b][1,3,4]thiadiazine] as the molecule, how does the Cmax ([1]; female, heterozygous Foxn1nu/Foxn1+, mouse, muscle, po, 30 mg/kg, mice, PO 30 mg/kg suspension in 1% CMC, muscle) read?
A: 189 ng/mL

Q: And the AUC(0-inf) [1, 6]?
A: 1020 ng·h/mL

Q: What about the AUC(0-t) [1, 6] of the same molecule?
A: 1020 ng·h/mL

Q: What about the Tmax [1, 6] of the same molecule?
A: 5 min

Q: And the half-life [1, 6]?
A: 36 min

Q: What about the Cmax ([1]; female, heterozygous Foxn1nu/Foxn1+, mouse, plasma, iv, 4 mg/kg, mice, IV 4 mg/kg in 10% Solutol HS, plasma) of the same molecule?
A: 1710 ng/mL

Q: What about the Vd ([1]; female, heterozygous Foxn1nu/Foxn1+, mouse, plasma, iv, 4 mg/kg, Vd, mice, IV 4 mg/kg, plasma) of the same molecule?
A: 3.4 L/kg

Q: What about the Vd ([1]; female, heterozygous Foxn1nu/Foxn1+, mouse, plasma, iv, 4 mg/kg, Vss, mice, IV 4 mg/kg, plasma) of the same molecule?
A: 2 L/kg

Q: What about the clearance ([1]; female, heterozygous Foxn1nu/Foxn1+, mouse, plasma, iv, 4 mg/kg, clearance, mice, IV 4 mg/kg, plasma) of the same molecule?
A: 65.2 mL/min/kg

Q: What about the bioavailability ([1]; female, heterozygous Foxn1nu/Foxn1+, mouse, plasma, oral, 30 mg/kg) of the same molecule?
A: 0.3%

Q: And the AUC(0-t) [1, 7]?
A: 52.1 ng·h/mL

Q: And the Tmax [1, 7]?
A: 30 min

Q: What about the half-life [1, 7] of the same molecule?
A: 48 min

Q: And the Cmax ([1]; female, heterozygous Foxn1nu/Foxn1+, mouse, plasma, po, 4 mg/kg, mice, PO 4 mg/kg in 10% Solutol HS, plasma)?
A: 35 ng/mL

Q: And the AUC(0-t) [1, 8]?
A: 25.7 ng·h/mL

Q: What about the Tmax [1, 8] of the same molecule?
A: 60 min

Q: And the half-life [1, 8]?
A: 204 min

Q: What about the Cmax ([1]; female, heterozygous Foxn1nu/Foxn1+, mouse, plasma, po, 30 mg/kg, mice, PO 30 mg/kg suspension in 1% CMC, plasma) of the same molecule?
A: 6.7 ng/mL

Q: What about the AUC(0-t) [1, 9] of the same molecule?
A: 556 ng·h/mL

Q: And the Tmax [1, 9]?
A: 5 min

Q: And the Cmax ([1]; female, heterozygous Foxn1nu/Foxn1+, mouse, red blood cells (RBC), iv, 4 mg/kg, mice, IV 4 mg/kg in 10% Solutol HS, RBC)?
A: 980 ng/mL

Q: What about the Cmax ([1]; female, heterozygous Foxn1nu/Foxn1+, mouse, red blood cells (RBC), po, 4 mg/kg, mice, PO 4 mg/kg in 10% Solutol HS, RBC) of the same molecule?
A: 16 ng/mL

Q: And the AUC(0-t) [1, 10]?
A: 23.5 ng·h/mL

Q: What about the Tmax [1, 10] of the same molecule?
A: 30 min

Q: What about the AUC(0-t) [1, 11] of the same molecule?
A: 91.4 ng·h/mL

Q: And the Tmax [1, 11]?
A: 60 min

Q: And the “level in pooled urine as % of the total amount administered” value ([1]; mice, IV 4 mg/kg, 0-6 h collection)?
A: 0.0011%

Q: And the “level in pooled urine as % of the total amount administered” value ([1]; mice, IV 4 mg/kg, 6-24 h collection)?
A: 0.0010%

Q: What about the clearance ([1]; mice, IV 4 mg/kg, plasma, 4 mg/kg) of the same molecule?
A: 65 mL/min/kg

Q: And the “peak plasma concentration after IV dosing” value ([1]; mice, IV 4 mg/kg, 4 mg/kg)?
A: 1.7 µg/mL and 4.0 µM

Q: And the “plasma level by the 6 h time point” value ([1]; mice, IV 4 mg/kg, LLQ 1 ng/mL)?
A: below the lower limit of quantitation

Q: What about the “%F (oral bioavailability, using AUC0-t)” value ([1]; mice, PO 4 mg/kg in 10% Solutol HS vs IV 4 mg/kg, plasma, 4 mg/kg) of the same molecule?
A: 5.1%

Q: What about the “level in pooled urine as % of the total dose” value ([1]; mice, PO 4 mg/kg, 0-6 h) of the same molecule?
A: 0.0077%

Q: What about the urine concentration ([1]; mice, PO 4 mg/kg, 6-24 h) of the same molecule?
A: below the LLQ

Q: And the “time of Cmax after administration” value ([1]; mice, PO 4 mg/kg, plasma)?
A: 0.5 h

Q: What about the “plasma concentrations after the 2 h time point” value ([1]; mice, PO 4 mg/kg, LLQ 1 ng/mL) of the same molecule?
A: below the LLQ

Q: What about the “time of Cmax after administration” value ([1]; mice, PO 30 mg/kg in 1% CMC suspension, plasma) of the same molecule?
A: 1.0 h

Q: What about the urine concentration ([1]; mice, PO 30 mg/kg in 1% CMC, all urine samples) of the same molecule?
A: below the LLQ

Q: What about the “amount excreted in urine” value ([1]; mice, renal excretion) of the same molecule?
A: < 0.1 % of dose

Q: And the tissue distribution ([1]; mice, tissue levels compared with plasma)?
A: extensive tissue distribution

Q: What about the “concentration in the plasma portion of the RED device” value ([2]; average of 4 replicates, 37 °C, 4 hours) of the same molecule?
A: 1,091 ng/mL

Q: What about the “concentration in the saline buffer portion of the RED device” value ([2]; below the 1 ng/mL assay LLQ) of the same molecule?
A: 0.2 ng/mL

Q: What about the plasma protein binding [2, 12] of the same molecule?
A: > 99.9%

Q: What about the fraction unbound at 4 h, 1000 ng/mL ([2]; mouse plasma spiked at 1,000 ng/mL, RED, 37 °C, 4 hours, calculated using 0.2 ng/mL) of the same molecule?
A: ~0.0002

Q: What about the fraction unbound at 4 h, 1000 ng/mL [2, 12] of the same molecule?
A: < 0.0009

Q: And the “UPCDC-10205 remaining relative to time 0 after 60 min” value [3]?
A: 67%

Q: What about the “stability in plasma during sample preparation” value ([4]; QCM (30 ng/mL), 4 h at room temperature) of the same molecule?
A: 100.8%

Q: What about the recovery at 30 ng/mL ([4]; mouse) of the same molecule?
A: 112%

Q: What about the IC50 [5] of the same molecule?
A: 2200 nM

Source: publication PMC5115981 (Cancer chemotherapy and pharmacology, 2016)
